# According to paper PMC5575737 (Bioorganic & medicinal chemistry letters, 2017):
# Tests used:
# [1] = test system: H460 cells; assay: JC-1 mitochondrial membrane potential assay; format: cell-based
# [2] = Solubility in water, water/DMSO and 2-HPβCD solutions; format: physicochemical; conditions: for behaviour on addition of water to the DMSO solution: final 1% DMSO in water
# [3] = test system: four NSCLC lines (NCI-H460, NCI-H1975, A549, HCC827); assay: MTT cell viability assay, all four lines; format: cell-based; conditions: 72 h, read-out: IC50 values, range over four NSCLC lines
# In short: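 Cells were exposed for 72 h, then viability was read by MTT. Test compound was dissolved in DMSO and diluted with water to 1% DMSO, giving at most 0.032% DMSO final in medium. A parallel run used stock in 10% (w/v) 2-HPβCD (≤0.008% final), with 0.008% 2-HPβCD vehicle controls. Cisplatin was dissolved in water. IC50 was the concentration giving 50% loss of viability versus control cells.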
# [4] = test system: nine NSCLC lines; assay: NCI-60 one-dose assay, average; format: cell-based, human; conditions: average over the NSCLC lines tested; single dose 10 μM
# In short: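 The NCI DTP ran the NCI-60 one-dose screen. Cells were plated at densities matched to doubling rate and incubated overnight, then exposed to 10 μM test compound for […]. Growth percentage came from protein density at the end versus the start of exposure. Values were averaged across the nine NSCLC lines.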
# [5] = test system: C57BL/6 mice; assay: Preliminary in vivo toxicity study
# [6] = test system: H460 cells; assay: Annexin V apoptosis assay; format: cell-based
# In short: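 H460 cells in 6-well plates were treated with the test compound in 10% (w/v) 2-HPβCD aqueous solution or in DMSO. Controls were 2-HPβCD vehicle and cisplatin. Cells were stained with Annexin V-FITC plus propidium iodide and imaged by fluorescence microscopy (20× objective) at 12, 14, 17 and 20 h. Read-outs were green versus green+red fluorescence and membrane blebbing.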
# [7] = test system: DNA; assay: DNA interaction: viscosity and fluorescent intercalator displacement assays; format: binding
# [8] = test system: HOP-92; assay: NCI-60 five-dose assay; format: cell-based, human
# In short: (§1)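 The NCI DTP ran the NCI-60 five-dose screen. Cells were exposed to the test compound at 10 nM, 100 nM, 1 μM, 10 μM and 100 μM. Read-outs were growth inhibition by 50% (GI50), total growth inhibition (TGI) and 50% lethal concentration (LC50), each relative to control cells.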
# [9] = test system: EKVZ; assay: NCI-60 five-dose assay; format: cell-based, human
# In short: as §1
# [10] = test system: HOP-62; assay: NCI-60 five-dose assay; format: cell-based, human
# In short: as §1
# [11] = test system: NCI-H522; assay: NCI-60 five-dose assay; format: cell-based, human
# In short: as §1
# [12] = test system: NCI-H226; assay: NCI-60 five-dose assay; format: cell-based, human
# In short: as §1
# [13] = test system: A549/ATCC; assay: NCI-60 five-dose assay; format: cell-based, human
# In short: as §1
# [14] = test system: NCI-H460; assay: NCI-60 five-dose assay; format: cell-based, human
# In short: as §1
# [15] = test system: H460 cells; conditions: cited from earlier work
compound,measurement,setting,value
"N#CC(C#N)=NNc1cccc(Cl)c1 [CCCP, carbonylcyanide m-chlorophenylhydrazone, reference compound]",mitochondrial potential versus media control cells,[1]; positive control,mitochondria potential was decreased
Cc1n(Cc2ccc3ccccc3c2)cc[n+]1Cc1ccc2ccccc2c1.[Br-] [Compound 1],behaviour on addition of water to the DMSO solution,[2],slight precipitation
same,IC50,[3],0.66 to 3.5 µM
same,Growth % Average,[4],21.19%
CCc1n(Cc2ccc3ccccc3c2)cc[n+]1Cc1ccc2ccccc2c1.[Br-] [Compound 2],clinical observation the day after the second injection,"[5]; 15 mg/kg IP on day fourteen, two surviving mice",both animals were sacrificed due to lethargic movement
same,body weight after first injection,[5]; 20 mg/kg IP,sharp decrease in weight
same,mortality,"[5]; 20 mg/kg IP on day zero in 20% 2-HPβCD, day two",one mouse from the experimental group was found deceased
same,overall toxicity,[5]; 20 mg/kg then 15 mg/kg IP,quite toxic at the doses administered
same,average weight loss,"[5]; after second injection, 15 mg/kg IP on day fourteen",around 6%
same,"red fluorescence (J-aggregates, intact MMP)","[1]; 20 μM, 1 hour versus 15 minutes",apparent decrease in intensity
same,"red fluorescence (J-aggregates, intact MMP)","[1]; 40 μM, 30 minutes",minimal red fluorescence
same,"red fluorescence (J-aggregates, intact MMP)","[1]; 40 μM, 1 hour and 2.5 hours",minimal red fluorescence
same,time at which strong green fluorescence (Annexin V-FITC) was observed,"[6]; 40 μM, water/DMSO solution",1 h
same,time of treatment at which blebbing occurs,[6]; 2-HPβCD vehicle,14 h
same,mode of cell death,"[6]; DMSO or 2-HPβCD vehicle, two independent trials",causes apoptosis
same,time of treatment at which blebbing occurs,[6]; DMSO vehicle,3 h
same,behaviour on addition of water to the DMSO solution,[2],remained soluble
same,IC50,[3],0.66 to 3.5 µM
same,Growth % Average,[4],4.18%
same,interaction with DNA,[7],little to no interaction with DNA
CCCc1n(Cc2ccc3ccccc3c2)cc[n+]1Cc1ccc2ccccc2c1.[Br-] [Compound 3],behaviour on addition of water to the DMSO solution,[2],remained soluble
same,IC50,[3],0.66 to 3.5 µM
same,Growth % Average,[4],2.33%
CCCCc1n(Cc2ccc3ccccc3c2)cc[n+]1Cc1ccc2ccccc2c1.[Br-] [Compound 4],TGI,[8],2.35 µM
same,GI50,[8]; Homo sapiens,0.844 µM
same,TGI,[9]; EKVZ,3.47 µM
same,GI50,[9]; Homo sapiens,1.35 µM
same,TGI,[10],2.75 µM
same,GI50,[10]; Homo sapiens,1.29 µM
same,TGI,[11],1.89 µM
same,GI50,[11]; Homo sapiens,0.491 µM
same,behaviour on addition of water to the DMSO solution,[2],slight precipitation
same,TGI,[12],2.93 µM
same,GI50,[12]; Homo sapiens,1.35 µM
same,IC50,[3],0.66 to 3.5 µM
same,Growth % Average,[4],−1.36%
same,TGI,[13]; A549/ATCC,3.24 µM
same,GI50,"[13]; Homo sapiens, A549",1.67 µM
same,TGI,[14],2.82 µM
same,GI50,[14]; Homo sapiens,1.25 µM
CC(C)c1n(Cc2ccc3ccccc3c2)cc[n+]1Cc1ccc2ccccc2c1.[Br-] [Compound 5],solubility in 2-HPβCD solution,[2]; 10% 2-HPβCD by weight in water,mostly soluble
same,behaviour on addition of water to the DMSO solution,[2],remained soluble
same,IC50,[3],0.66 to 3.5 µM
"Clc1c(Cl)[n+](Cc2ccc3ccccc3c2)cn1Cc1ccc2ccccc2c1.[Br-] [IS23, 4,5-dichloro-1,3-bis(naphthalen-2-ylmethyl)imidazolium bromide]","time of morphological changes (cell shrinkage, rounding, detachment)",[15],within the first hour
